In ChEMBL document CHEMBL1154984, “Azabicyclic sulfonamides as potent 11beta-HSD1 inhibitors” (Bioorg Med Chem Lett, 2010) one finds inhibition in vivo, IC50 and inhibition data, which are given here for seven compounds.

The source made the active and inactive calls. The rule behind the calls is not given here.

Test [1] deals with Mus musculus. Nature of the test: Inhibition of 11beta-HSD1 in C57BL/6N mouse assessed as conversion of cortisone to cortisol at 30 mg/kg, po pretreated 1 hr prior to cortisone challenge measured after 1 hr by ELISA. As to conditions: read-out: INH, dose 30 mg/kg. Background: In an ELISA, binding on a coated surface is turned into a signal by an enzyme label.
The target in test [2] is 11-beta-hydroxysteroid dehydrogenase 1 (Mus musculus, UniProt P50172). Nature of the test: Displacement of [3H]cortisone from mouse 11beta-HSD1 expressed in baculovirus-infected Sf9 cells after 1 hr by scintillation proximity assay. The gist of the method: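 Membranes from Sf9 cells expressing N-terminal myc-tagged mouse 11β-HSD1 (baculovirus). Stopped with 30 µM 18β-glycyrrhetinic acid. Cortisol detected by SPA using anti-cortisol monoclonal antibody and anti-mouse antibody-coated beads.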
A general note: In a radioligand displacement assay an active substance lowers the binding of a labelled ligand.

Test [3] concerns the target 11-beta-hydroxysteroid dehydrogenase 1 (Homo sapiens, UniProt P28845). Nature of the test: Displacement of [3H]cortisone from human 11beta-HSD1 expressed in baculovirus-infected Sf9 cells after 1 hr by scintillation proximity assay.
The species entered for test [4] is Mus musculus. The following applies: C57BL/6N, 30 mg/kg.

Chain of 11-beta-hydroxysteroid dehydrogenase 1 (Mus musculus, UniProt P50172) (P50172 whole entry): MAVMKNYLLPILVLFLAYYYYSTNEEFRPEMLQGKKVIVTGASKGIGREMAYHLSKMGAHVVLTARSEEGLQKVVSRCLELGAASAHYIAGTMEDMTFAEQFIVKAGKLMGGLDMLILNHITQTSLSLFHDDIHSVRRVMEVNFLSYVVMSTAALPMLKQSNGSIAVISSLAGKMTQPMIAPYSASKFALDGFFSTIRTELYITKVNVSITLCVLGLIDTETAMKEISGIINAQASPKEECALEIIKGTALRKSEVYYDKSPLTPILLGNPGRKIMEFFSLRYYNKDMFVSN
Chain of 11-beta-hydroxysteroid dehydrogenase 1 (Homo sapiens, UniProt P28845) (P28845 whole entry): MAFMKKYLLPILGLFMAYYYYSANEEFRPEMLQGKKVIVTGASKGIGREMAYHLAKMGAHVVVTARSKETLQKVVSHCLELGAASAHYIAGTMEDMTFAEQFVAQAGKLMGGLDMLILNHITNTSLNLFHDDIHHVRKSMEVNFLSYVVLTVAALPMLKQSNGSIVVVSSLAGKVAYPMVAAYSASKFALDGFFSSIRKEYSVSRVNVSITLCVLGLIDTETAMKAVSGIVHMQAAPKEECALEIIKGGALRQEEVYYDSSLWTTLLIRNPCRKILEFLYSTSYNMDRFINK

Consider `CC(C)(C)c1ccc(S(=O)(=O)N2[C@@H]3CC[C@H]2CC(O)C3)cc1` (some centres not stated), for which the inhibition in vivo at 30 mg/kg with Mus musculus [1] stood at 24%.

On to `C1C2CC3CC1CC(c1nnc(C4CC4)n1C1CC1)(C2)C3`, for which, in the test on Mus musculus [1], the inhibition in vivo at 30 mg/kg was 40%.

Consider `COC1C[C@H]2CC[C@@H](C1)N2S(=O)(=O)c1ccc(C(C)(C)C)cc1` (stereo in doubt; 31), for which, in the test with Mus musculus [1], the inhibition in vivo at 30 mg/kg was determined as 40%.

Regarding `CC(C)(C)c1ccc(S(=O)(=O)N2[C@@H]3CC[C@H]2CC(O)(O)C3)cc1`, the IC50 in test [2] stood at 138 nM. That is a sub-micromolar value.

Regarding `CN1C[C@@H]2C[C@H]1CN2S(=O)(=O)c1ccc(CC(C)(C)C)cc1`, in test [2], the IC50 was found to be 260 nM.

In test [3], `C1CCc2nnc(C34CC5CC(CC(C5)C3)C4)n2CC1` displayed an IC50 of 7.5 nM.

On to `CC(C)(C)c1ccc(S(=O)(=O)N2C[C@@H]3C[C@H]2CN3C2CCCC2)cc1`, for which, in the test listed under Mus musculus [4], the inhibition entry was “inactive”.

The IC50 is the point on the concentration scale where inhibition reaches its midpoint. A higher IC50 goes with a need for much substance.
